This note sets out measurements from ChEMBL document CHEMBL1150563, “Six new diarylheptanoids from the seeds of Alpinia blepharocalyx” (2001).

pEC50: −log10 of the molar value.

Test [1] is described as follows: Antiproliferative activity against mouse Colon 26-L5 cells by MTT assay. The format is functional. As to conditions: read-out: ED50 (the source's name). The method in brief:
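Murine colon 26-L5 carcinoma cells grown in RPMI-1640 with 10% fetal calf serum, 0.1% NaHCO3 and 2 mM glutamine. Cell viability in presence and absence of agent measured by MTT; 5-fluorouracil served as positive control. ED50 derived from the mean of six determinations.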

The next test deals with HT-1080. The experiment in a line: Antiproliferative activity against human HT1080 cells by MTT assay. As to conditions: read-out: ED50 (the source's name). In kind it is functional. Summed up: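 Human HT-1080 fibrosarcoma cells grown in Eagle's MEM with 10% fetal calf serum, 0.1% NaHCO3 and 2 mM glutamine. Viability with and without test agent read by MTT assay; 5-fluorouracil as positive control. ED50 calculated from the mean of six determinations.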

Consider `COc1cc(O)cc2c1C(=O)C[C@@H](c1ccc(O)cc1)O2`, for which the pEC50 (in test [1]; in the test on HT-1080) was < 4.00 throughout.
Regarding `O=C(/C=C(O)/C=C/c1ccc(O)cc1)CCc1ccc(O)cc1`, the pEC50 in test [1] is 4.20; in the test with HT-1080 it was < 4.00.
On to `COc1cc(O)cc(OC)c1C(=O)/C=C/c1ccc(O)cc1`, for which the figures for the pEC50 (in test [1]; with HT-1080) were 4.54 and 4.30, respectively.
With `CCO[C@H](/C=C/c1ccccc1)C[C@@H](O)CCc1ccc(O)cc1`, the pEC50 in test [1] was 4.02; with HT-1080 it was < 4.00.
For `COc1cc(/C=C/c2ccc(O)cc2)oc(=O)c1`, in that order: 4.68 and 4.70.
As for `O=C(/C=C/C=C/c1ccc(O)cc1)CCc1ccc(O)cc1`, the pEC50 is 4.24 in test [1] and 4.10 with HT-1080.
For `Oc1ccc(CC[C@H](O)C[C@@H](O)CCc2ccc(O)cc2)cc1`, in that order: 4.89 and 4.03.
As for `CO[C@H](/C=C/c1ccccc1)C[C@@H](O)CCc1ccc(O)cc1`, the pEC50 is 4.06 in test [1] and < 4.00 with HT-1080.
For `CO[C@@H](/C=C/c1ccccc1)C[C@@H](O)CCc1ccc(O)cc1`, in that order: < 4.00 and < 4.00.
The matching figures for `CCO[C@@H](/C=C/c1ccccc1)C[C@@H](O)CCc1ccc(O)cc1`: < 4.00 and < 4.00.
For `CO[C@@H](CCc1ccc(O)cc1)CC(=O)/C=C/c1ccc(O)cc1`, the pEC50 in test [1] is 5.28; in the test on HT-1080, 5.00.
The matching figures for `CC(=O)/C=C/c1ccc(O)cc1`: < 4.00 and < 4.00.
The matching figures for `O=C(/C=C/c1ccc(O)cc1)c1ccc(O)cc1` [4,4'-DIHYDROXYCHALCONE]: < 4.00 and < 4.00.
As for `O=Cc1ccc(O)cc1` [4-HYDROXYBENZALDEHYDE], the pEC50 (in test [1]; in the test on HT-1080) was < 4.00 throughout.
Regarding `O=C(O)/C=C/c1ccc(O)cc1` [COUMARIC ACID], the pEC50 (in test [1]; in the test with HT-1080) was < 4.00 each time.
As to `COc1cc(/C=C/c2ccccc2)oc(=O)c1` [DESMETHOXYYANGONIN], the pEC50 (in test [1]; in the test on HT-1080) was < 4.00 in each case.
Regarding `O=c1[nH]cc(F)c(=O)[nH]1` [FLUOROURACIL], the results for the pEC50 (in test [1]; with HT-1080) were 6.30 and 5.10, respectively.
For `COc1cc(O)cc(O)c1C(=O)/C=C/c1ccc(O)cc1` [HELICHRYSETIN], in that order: 4.19 and 4.40.
The matching figures for `COC(=O)/C=C/c1ccc(O)cc1` [METHYL P-HYDROXYCINNAMATE]: 4.07 and < 4.00.
In the case of `Oc1cc(O)cc(O)c1` [PHLOROGLUCINOL], the pEC50 in test [1] was 4.58; in the test on HT-1080 it was 4.68.
For `CC[C@H](CC[C@@H](C)[C@H]1CC[C@H]2[C@@H]3CC=C4C[C@@H](O[C@@H]5O[C@H](CO)[C@@H](O)[C@H](O)[C@H]5O)CC[C@]4(C)[C@H]3CC[C@]12C)C(C)C` [SITOGLUSIDE], in that order: < 4.00 and < 4.00.
